Compound activity deposited in PubChem by Broad Institute.
Shown is part of a subset that was picked to be rich in hits.
INS-1E rescue: rescue of cytokine-induced death in INS-1E beta cells | INS-1E cytokine-induced death, ATP luminescence, 48 h; normalised: neutral wells 0, positive control 100 | protection from cytokine-induced ATP loss, % at 10 µM | 20,000 tested, 0.1% active;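 active = mean replicate protection from cytokine-induced ATP loss at least 50% and at least 75% of replicates each reaching 50%; inconclusive = meets only one of the two criteria, mean or replicate share; inactive = fails both the mean and replicate share criteria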
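assay system = INS-1E rat insulinoma cells | amount = 8000 cells per well | medium = phenol-red-free RPMI with 5% fetal bovine serum | doses = one compound concentration, pin transfer | timing = 48 h cytokine plus compound treatment, 10 min reagent incubation | also added = IL-1β, TNF-α and IFN-γ cytokine mix | signal = CellTiter-Glo luminescence measuring cellular ATP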
YB-1 expr inh: YB-1 expression inhibition. U2OS, qRT-PCR YB-1 vs CDIP delta delta Cp, 16 h; hits give high values; zero = DMSO, each unit about twofold. delta delta Cp (YB-1 minus CDIP) (concentration not given with the values). 30,000 tested, 0.37% active;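 active = delta delta Cp rounded down to an integer at or above 3, about 3 SD of DMSO wells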;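 note: higher means less YB-1 transcript or more CDIP transcript relative to DMSO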
T cruzi HTS: intracellular Trypanosoma cruzi inhibition. activity score (inhibition), % at 5.01 µM. intracellular Trypanosoma cruzi in host cells, plate reader. 22,000 tested, 4.9% active; in the data active = activity score above about 55%; inconclusive = no clear call, values can overlap the other calls;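 note: parasites and compound incubated about four days before reading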
Hits are given with their value; – = inactive; ? = inconclusive; · = not tested or not shown.

SMILES	INS-1E rescue	YB-1 expr inh	T cruzi HTS
COc1ccc(NC(=O)Nc2ccc3c(c2)CC(=O)N([C@@H](C)CO)C[C@H](C)[C@@H](CN(C)Cc2ccc(Oc4ccccc4)cc2)O3)cc1	–	–	62
C[C@H]1CN([C@@H](C)CO)C(=O)Cc2cc(NC(=O)C3CCCCC3)ccc2O[C@@H]1CN(C)Cc1ccc(Oc2ccccc2)cc1	–	–	59
COc1ccc(CC(=O)NN2C(=O)CSCC2=O)cc1OC	·	–	·
O=C(N/N=C/c1cn(S(=O)(=O)c2ccccc2)c2ccccc12)c1ccccn1	–	–	–
C[C@@H]1CN([C@H](C)CO)C(=O)Cc2cc(NC(=O)C3CC3)ccc2O[C@@H]1CN(C)S(=O)(=O)c1ccccc1	–	–	–
COc1ccc(NC(=O)Nc2cccc3c2O[C@H](CN(C)C(=O)Nc2c(C)noc2C)[C@H](C)CN([C@@H](C)CO)C3=O)cc1	–	–	–
O=C(O)c1cc(=O)c2c(O)cccc2o1	·	–	·
C[C@@H]1CN([C@H](C)CO)C(=O)c2cccc(NC(=O)c3nc4ccccc4s3)c2O[C@H]1CN(C)C(=O)Nc1ccccc1	–	–	–
C[C@@H]1CN([C@H](C)CO)C(=O)c2cc(NS(=O)(=O)c3ccc(F)cc3)ccc2O[C@@H]1CN(C)Cc1ccc(C(=O)Nc2ccccc2N)cc1	–	–	–
C[C@H]1CN([C@@H](C)CO)C(=O)Cc2cc(NS(=O)(=O)c3cccs3)ccc2O[C@H]1CN(C)Cc1ccc(-c2ccccc2)cc1	–	–	57
COc1ccc(NC(=O)Nc2ccc3c(c2)C(=O)N([C@H](C)CO)C[C@H](C)[C@@H](CN(C)CC2CCCCC2)O3)cc1	–	–	–
C[C@@H]1CN([C@H](C)CO)C(=O)c2cccc(NC(=O)c3nc4ccccc4s3)c2O[C@H]1CN(C)C(=O)Nc1ccc(F)cc1	–	–	–
O=C(CCCCCCC(=O)Nc1ccccc1O)N/N=C/c1ccc(N2CCCC2)cc1	–	–	–
Cc1noc(C)c1NC(=O)N(C)C[C@@H]1Oc2ccc(NC(=O)Nc3cccc4ccccc34)cc2C(=O)N([C@H](C)CO)C[C@H]1C	–	–	–
C[C@@H]1CCCCO[C@@H](CN(C)Cc2ccc(C(=O)Nc3ccccc3N)cc2)[C@@H](C)CN([C@H](C)CO)C(=O)c2cc(NS(=O)(=O)c3ccccc3)ccc2O1	–	–	–
COc1ccc(NC(=O)Nc2cccc3c2O[C@H](CN(C)C(=O)Nc2ccc(C(F)(F)F)cc2)[C@H](C)CN([C@H](C)CO)C3=O)cc1	–	–	–
N#Cc1sc2nc(-c3ccncc3)ccc2c1N	·	–	·
C[C@H]1CN([C@@H](C)CO)C(=O)c2cc(NS(=O)(=O)c3ccc(F)cc3)ccc2O[C@@H]1CN(C)S(=O)(=O)c1ccccc1	–	–	–
C[C@H]1CN([C@@H](C)CO)C(=O)Cc2cc(NC(=O)Nc3ccc(C(F)(F)F)cc3)ccc2O[C@@H]1CN(C)C(=O)Nc1ccc2c(c1)OCO2	–	–	–
C=CC[C@]1(C(=O)N2CCCCC2)N=C(c2ccc(OCCCO)cc2)O[C@H]1c1ccccc1	·	–	·
C[C@@H]1CN([C@@H](C)CO)C(=O)Cc2cc(NC(=O)Nc3ccc4c(c3)OCO4)ccc2O[C@@H]1CN(C)Cc1ccc(C(F)(F)F)cc1	–	–	67.7
C[C@@H]1CN([C@H](C)CO)C(=O)c2cc(NS(=O)(=O)c3ccc(F)cc3)ccc2O[C@@H]1CN(C)C(=O)Nc1ccccc1	–	–	–
C[C@@H]1CN([C@H](C)CO)C(=O)c2cccc(NC(=O)Nc3ccc(C(F)(F)F)cc3)c2O[C@@H]1CN(C)C(=O)Nc1ccc(C(F)(F)F)cc1	–	–	74.7
COc1ccc(NC(=O)Nc2cccc3c2O[C@H](CN(C)Cc2ccccc2)[C@@H](C)CN([C@@H](C)CO)C3=O)cc1	–	3.6	–
Cc1ccc(S(=O)(=O)Nc2cccc3c2O[C@@H](CN(C)CC2CC2)[C@H](C)CN([C@@H](C)CO)C3=O)cc1	–	–	–
SMILES	INS-1E rescue	YB-1 expr inh	T cruzi HTS
C[C@H]1CN([C@@H](C)CO)C(=O)Cc2cc(NC(=O)Nc3cccc4ccccc34)ccc2O[C@@H]1CN(C)Cc1ccccc1	–	–	58
C[C@H]1CN([C@@H](C)CO)C(=O)c2cccc(NC(=O)Nc3ccc(C(F)(F)F)cc3)c2O[C@@H]1CN(C)C	–	–	–
C[C@@H]1CN([C@@H](C)CO)C(=O)c2cc(NC(=O)CCCCCC(=O)Nc3ccccc3N)ccc2O[C@@H]1CN(C)Cc1ccc2c(c1)OCO2	–	–	–
C=C(C(=O)O)[C@@H]1CC[C@@]2(C)CC[C@@H](O)C(=C)C2C1 (some centres undefined)	·	3.6	·
COc1ccc(S(=O)(=O)Nc2cccc3c2O[C@@H](CN(C)C(=O)Nc2cccc4ccccc24)[C@H](C)CN([C@H](C)CO)C3=O)cc1	–	–	–
COc1ccc(S(=O)(=O)N(C)C[C@H]2Oc3c(NC(=O)NC(C)C)cccc3C(=O)N([C@H](C)CO)C[C@H]2C)cc1	–	–	–
C[C@H]1CN([C@@H](C)CO)C(=O)Cc2cc(NC(=O)Nc3ccc(C(F)(F)F)cc3)ccc2O[C@H]1CN(C)Cc1ccc(C(=O)Nc2ccccc2N)cc1	–	–	87
COc1cc(C(=O)OC[C@@]2(O)CO[C@H](OC3C(CO)OC(Oc4cc(OC)c(OC)c(OC)c4)C(O)C3O)[C@@H]2O)cc(OC)c1O (some centres undefined)	·	–	·
O=C(CCCCC(=O)N/N=C/c1ccc([N+](=O)[O-])s1)NO	–	–	–
C[C@H]1CN([C@@H](C)CO)C(=O)c2cccc(NC(=O)Nc3ccc(C(F)(F)F)cc3)c2O[C@@H]1CN(C)Cc1ccc(Oc2ccccc2)cc1	–	–	–
C[C@H](CO)N1C[C@H](C)[C@H](CN(C)S(=O)(=O)c2ccc(F)cc2)Oc2ccc(NC(=O)Nc3ccc(C(F)(F)F)cc3)cc2CC1=O	–	–	69.3
Cc1ccc(S(=O)(=O)N(C)C[C@H]2Oc3ccc(NC(=O)Nc4ccc(C(F)(F)F)cc4)cc3CC(=O)N([C@H](C)CO)C[C@H]2C)cc1	–	–	64.0
COc1ccc(S(=O)(=O)N(C)C[C@@H]2Oc3ccc(NS(=O)(=O)c4ccccc4)cc3CC(=O)N([C@H](C)CO)C[C@H]2C)cc1	–	–	–
C[C@H](CO)N1C[C@H](C)[C@H](CN(C)S(=O)(=O)c2cccc(F)c2)Oc2ncc(C#Cc3ccccc3)cc2C1=O	·	–	–
COc1ccc(NC(=O)N(C)C[C@@H]2Oc3c(NC(=O)Nc4ccc(C(F)(F)F)cc4)cccc3C(=O)N([C@H](C)CO)C[C@H]2C)cc1	–	–	59.9
C[C@H]1CN([C@@H](C)CO)C(=O)Cc2cc(NC(=O)Nc3ccc4c(c3)OCO4)ccc2O[C@@H]1CN(C)Cc1ccc(C(=O)Nc2ccccc2N)cc1	–	–	56
COc1ccc(S(=O)(=O)Nc2ccc3c(c2)CC(=O)N([C@@H](C)CO)C[C@@H](C)[C@@H](CN(C)S(=O)(=O)c2ccc(F)cc2)O3)cc1	–	–	63
